The values below come from ChEMBL document CHEMBL4477213, “Discovery and Optimization of Quinazolinone-pyrrolopyrrolones as Potent and Orally Bioavailable Pan-Pim Kinase Inhibitors” (J Med Chem, 2016).

pIC50: −log10 of the molar value.

Data set [1] can be described thus: Clearance in dog at 0.3 mg/kg, iv. The class given is ADME, organism-based, Canis lupus familiaris. To be noted: in vivo.
A short description of data set [2]: Fraction unbound in dog plasma by rapid equilibrium dialysis. The data set is classed as ADME, cell-free, Canis lupus familiaris. For orientation: In equilibrium dialysis only unbound substance equilibrates across the membrane.
The nature of data set [3]: Drug metabolism in rat liver microsomes assessed as hydroxylation of t-butyl group measured as 2-(6-fluoro-3-(1-hydroxy-2-methylpropan-2-ylamino)-2-methylquinoxalin-5-yl)-6,7-dihydro-1H-pyrrolo[3,2-c]pyridin-4(5H)-one formation. The class given is ADME, Microsome. (In general: Microsomes from liver hold many membrane-bound enzymes, among them those of drug oxidation.)

Data set [4] can be described thus: Half life in rat at 2 mg/kg, iv or 5 mg/kg, po. The data set is classed as ADME, organism-based. To be noted: in vivo.
Data set [5] has as its target Serine/threonine-protein kinase pim-2 (Homo sapiens, UniProt Q9P1W9). As to the kind of experiment: Inhibition of full length recombinant Pim-2 (unknown origin) assessed as reduction in phosphorylation of biotinylated-BAD peptide at Serine 112 residue preincubated for 30 mins followed by substrate addition for 1 hr by HTRF assay. For orientation: Time-resolved FRET reads energy transfer from a long-lived donor to a nearby acceptor.

Data set [6] can be described thus: Intrinsic clearance in rat hepatocytes assessed per 10^6 cells. The class given is ADME, cell-based, Hepatocyte. To be noted: read-out: CLH.
Data set [7] in a line: Intrinsic clearance in rat liver microsomes at 1 uM after 30 mins in presence of NADPH. The class given is ADME, Microsome. To be noted: read-out: CLH.
Data set [8] can be described thus: Unbound clearance in iv dosed dog. To be noted: in vivo. The data set is classed as ADME, organism-based, Canis lupus familiaris. A digest of the protocol: (§1)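 Unbound plasma fraction (fu) measured by rapid equilibrium dialysis in rat or dog plasma; unbound clearance CLu calculated from IV clearance and fu.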
A short description of data set [9]: Drug metabolism in dog liver microsomes assessed as dehydrogenation of 6,7-dihydro-1H-pyrrolo[3,2-c]pyridin-4(5H)-one measured as 2-(3-(tert-butylamino)-6-fluoro-2-methylquinoxalin-5-yl)-1H-pyrrolo[3,2-c]pyridin-4(5H)-one formation. The data set is classed as ADME, Canis lupus familiaris, Microsome.
The nature of data set [10]: Intrinsic clearance in dog liver microsomes at 1 uM after 30 mins in presence of NADPH. The class given is ADME, Canis lupus familiaris, Microsome. To be noted: read-out: CLH. A digest of the protocol: (§2)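 Parent compound at 1 µM was incubated with liver microsomes (rat or dog, 0.25 mg/mL) in 66.7 mM potassium phosphate, pH 7.4, with 1 mM NADPH at 37 °C for 30 min.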

Data set [11] has as its target Serine/threonine-protein kinase pim-1 (Homo sapiens, UniProt P11309).
The nature of data set [12]: Intrinsic clearance in dog hepatocytes assessed per 10^6 cells. The data set is classed as ADME, cell-based, Canis lupus familiaris, Hepatocyte. To be noted: read-out: CLH.
Data set [13] in a line: Unbound clearance in iv dosed rat. The data set is classed as ADME, organism-based. To be noted: in vivo. An outline of the steps:
as §1

The test system of a further data set is KMS-12-BM. The data set can be described thus: Antitumor activity against human KMS-12-BM cells xenografted in SCID-bg mouse assessed as tumor growth inhibition at 50 mg/kg, po qd measured twice per week. The data set is classed as functional. To be noted: read-out: TGI.
Data set [14] can be described thus: Clearance in rat at 2 mg/kg, iv. The data set is classed as ADME, organism-based. To be noted: in vivo.
The nature of data set [15]: Intrinsic clearance in human liver microsomes at 1 uM after 30 mins in presence of NADPH. The data set is classed as ADME, Microsome. To be noted: read-out: CLH.
The nature of data set [16]: Volume of distribution at steady state in dog at 0.3 mg/kg, iv. To be noted: in vivo. The data set is classed as ADME, organism-based, Canis lupus familiaris.
A short description of data set [17]: Fraction unbound in rat plasma at 5 uM by rapid equilibrium dialysis. The class given is ADME, cell-free.
The target in data set [18] is Serine/threonine-protein kinase PIM (Homo sapiens, UniProt P11309+Q9P1W9+Q86V86). To be noted: kms-12-bm.
Data set [19] can be described thus: Half life in dog at 0.3 mg/kg, iv. The data set is classed as ADME, organism-based, Canis lupus familiaris. To be noted: in vivo.
The nature of data set [20]: Volume of distribution at steady state in rat at 2 mg/kg, iv or 5 mg/kg, po. The class given is ADME, organism-based. To be noted: in vivo, read-out: Vdss.
Data set [21] in a line: Oral bioavailability in rat at 5 mg/kg. The data set is classed as ADME, organism-based. To be noted: in vivo.
Data set [22] is described as follows: Drug level in dog liver microsomes treated with 2-(3-(tert-butylamino)-6-fluoro-2-methylquinoxalin-5-yl)-6,7-dihydro-1H-pyrrolo[3,2-c]pyridin-4(5H)-one. The class given is ADME, Canis lupus familiaris, Microsome. An outline of the steps: as §2

Sequence of Serine/threonine-protein kinase pim-2 (Q9P1W9 whole entry): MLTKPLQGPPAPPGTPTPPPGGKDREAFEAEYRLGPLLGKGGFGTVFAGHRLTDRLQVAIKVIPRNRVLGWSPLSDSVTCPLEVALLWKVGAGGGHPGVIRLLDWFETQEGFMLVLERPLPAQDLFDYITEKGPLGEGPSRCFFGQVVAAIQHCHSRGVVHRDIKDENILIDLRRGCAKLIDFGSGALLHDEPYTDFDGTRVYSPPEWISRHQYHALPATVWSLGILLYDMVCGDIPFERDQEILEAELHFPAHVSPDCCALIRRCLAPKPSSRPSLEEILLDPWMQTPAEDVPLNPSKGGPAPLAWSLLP
Sequence of Serine/threonine-protein kinase pim-1 (P11309 whole entry): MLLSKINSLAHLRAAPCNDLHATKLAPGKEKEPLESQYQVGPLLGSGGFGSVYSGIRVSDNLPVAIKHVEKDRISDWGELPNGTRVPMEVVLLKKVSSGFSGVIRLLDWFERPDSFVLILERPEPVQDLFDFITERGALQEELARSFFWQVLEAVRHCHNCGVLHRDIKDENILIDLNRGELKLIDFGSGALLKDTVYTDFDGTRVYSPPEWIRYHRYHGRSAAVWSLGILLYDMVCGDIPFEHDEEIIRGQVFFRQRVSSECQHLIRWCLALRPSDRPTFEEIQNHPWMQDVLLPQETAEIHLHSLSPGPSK

In data set [1], `Cc1nc2ccc(F)c(-c3cc4c([nH]3)CCNC4=O)c2nc1NC(C)(C)C` displayed a CL of 56.7 mL/min/kg. Besides, the free fraction (fraction unbound) in data set [2] is 0.06. The Drug metabolism entry in data set [3] and in [9] was “Metabolite_Detected” in each case. This compound showed a half-life in [4] of 3.5 h. Also, the pIC50 in data set [5] and in data set [11] was 9.52 each time. For the same compound, the results for the hepatocyte CLint in [6] and in data set [12] were 39 µL/min/1e6 cells and 32 µL/min/1e6 cells, respectively. The microsomal CLint at 1 µM in data set [7] was 189 µL/min/mg; in [10] it was 203 µL/min/mg; in data set [15] it was 66 µL/min/mg. The values for the CL free in data set [8] and in [13] were 943 mL/min/kg and 392 mL/min/kg, respectively. Further, the inhibition in vivo at 50 mg/kg in the data set on KMS-12-BM came to 78%. Moreover, the clearance in data set [14] was 6.67 mL/min/kg. The compound further registered a Vdss in data set [16] of 8.7 L/kg. Moreover, in [17], the fraction unbound at 5 µM came out at 0.017. In addition, in [18], the IC50 was 23 nM. The compound also displayed a t1/2 in [19] of 0.6 h. Further, the Vd in [20] amounted to 1 L/kg. This compound showed a bioavailability in data set [21] of 37%.

`Cc1nc2ccc(F)c(-c3cc4c(=O)[nH]ccc4[nH]3)c2nc1NC(C)(C)C`: the negative-log IC50 (pIC50) in [5] was 10.00; in data set [11], 9.70. Moreover, the Drug metabolism entry in data set [22] is given as “Metabolite_Detected”. The IC50 in data set [18] turned out to be 148 nM.

The fraction unbound is the share of the substance not bound to proteins or other matrix. In general, half-life refers to the time in which the quantity being followed falls by half. Read a high half-life as slow decline. As a reminder, the pIC50 is the negative decadic logarithm of the IC50, by convention in mol/L. A word on the clearance: it is the rate of elimination divided by the concentration. Low values mean inefficient removal, high ones efficient removal. A word on the Vdss: it is a proportionality between amount in the body and measured concentration, not a real space. High values mean extensive tissue distribution, low ones confinement near the circulation. Broadly, the IC50 is the concentration at which inhibition is half-maximal. One may read the bioavailability as dose-corrected exposure relative to a reference, in per cent.
